For data set [1], the target named is T1, Enoyl-acyl carrier reductase (Toxoplasma gondii) (UniProt Q6UCJ9).
T1 sequence (whole entry): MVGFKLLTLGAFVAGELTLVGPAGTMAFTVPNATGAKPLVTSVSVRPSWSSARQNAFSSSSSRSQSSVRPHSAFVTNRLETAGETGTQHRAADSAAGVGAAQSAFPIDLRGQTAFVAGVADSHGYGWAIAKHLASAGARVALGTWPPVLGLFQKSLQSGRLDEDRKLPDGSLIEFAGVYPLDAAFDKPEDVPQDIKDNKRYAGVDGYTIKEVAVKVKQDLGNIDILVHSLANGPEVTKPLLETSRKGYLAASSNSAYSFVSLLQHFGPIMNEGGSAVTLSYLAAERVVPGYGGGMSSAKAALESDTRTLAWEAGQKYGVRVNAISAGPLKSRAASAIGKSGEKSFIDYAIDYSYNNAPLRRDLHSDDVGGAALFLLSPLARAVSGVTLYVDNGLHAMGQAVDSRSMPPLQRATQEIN
Kind of data set: Inhibition of Toxoplasma gondii enoyl acyl-carrier protein reductase at 1 uM.

Data set [2] relates to HFF. As to the kind of experiment: Cytotoxicity against HFF after 72 hrs by WST-1 assay. In kind it is cell-based. As to conditions: human. The essentials:
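Uninfected human foreskin fibroblast host cells were incubated with compounds for 72 h. Viability was then assessed by WST-1 staining. The effect of DMSO levels in the culture medium was assessed alongside.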
In general terms: Tetrazolium dyes change colour on reduction, which living cells bring about.

In data set [3] the target is T2, Enoyl-acyl carrier reductase (Toxoplasma gondii, UniProt Q6UCJ9).
T2 sequence (Q6UCJ9 whole entry): T1 sequence (whole entry)
Kind of data set: Inhibition of Toxoplasma gondii enoyl acyl-carrier protein reductase.

Data set [4] relates to Toxoplasma gondii. Kind of data set: Antiparasitic activity against tachyzoite of Toxoplasma gondii RH expressing yellow fluorescent protein infected in human foreskin fibroblasts after 72 hrs by bacterial beta-galactosidase reporter gene assay. In kind it is functional.
Data set [5] deals with Plasmodium falciparum. Kind of data set: Antiplasmodial activity against blood stage of drug-sensitive Plasmodium falciparum D6. It counts as functional. The essentials: (§1)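 Blood-stage parasites tested in a dose-response growth inhibition assay; values reported in ng/ml.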
For data set [6], the system named is Plasmodium falciparum. As to the kind of experiment: Antiplasmodial activity against blood stage of drug-resistant Plasmodium falciparum TM91C235. It counts as functional. In outline: as §1
Data set [7] relates to Toxoplasma gondii. As to the kind of experiment: Antiparasitic activity against tachyzoite of Toxoplasma gondii RH expressing yellow fluorescent protein infected in human foreskin fibroblasts after 72 hrs by fluorescence assay.

Converted amounts (≈) assume the structure as drawn. The source made the active and inactive calls. The rule behind the calls is not given here.

For the compound `CCCc1cc(-c2ccc(Oc3ccc(C#N)cc3O)c(Cl)c2)no1`, in data set [1], the inhibition was determined as 94%. The Activity in data set [2] is above 10 µM; in data set [5] it was above 2440 ng/mL. The IC50 in data set [3] was determined as 29 nM. For the same compound, the MIC50 in data set [4] was determined as 4 µM (≈ 1.42 µg/mL). In addition, in data set [6], the outcome was inactive.
In data set [1], `CCCc1cc(-c2ccc(Oc3ccc(CNC(=O)c4cc(C)on4)cc3O)c(Cl)c2)no1` registered an inhibition of 89%. Moreover, the Activity in data set [2] was above 10 µM; in data set [5], above 10000 ng/mL. This compound gave an IC50 in data set [3] of 137 nM. Moreover, the MIC50 in data set [7] stood at 4 µM (≈ 1.87 µg/mL).
`Oc1cc(Cl)ccc1Oc1ccc(Cl)cc1Cl` [TRICLOSAN] had an inhibition in data set [1] of 98%. Besides, the Activity in data set [2] is above 10 µM. Further, the MIC50 in data set [7] amounted to 5 µM (≈ 1.45 µg/mL). For the same compound, the result in data set [5] and in data set [6] was inactive.
In data set [1], `N#Cc1ccc(Oc2ccc(-c3cc(CCO)on3)cc2Cl)c(O)c1` came in with an inhibition of 94%. Also, the results for the Activity in data set [2] and in data set [5] were above 10 µM and above 10000 ng/mL, respectively. Besides, the midpoint of inhibition in data set [3], the IC50, lay at 34 nM. In data set [4], this compound came in with an MIC50 of 8 µM (≈ 2.85 µg/mL).
In turn, `Cc1cc(C(=O)NCc2ccc(Oc3ccc(Cl)cc3Cl)c(O)c2)no1` had a half-inhibitory concentration (IC50) in data set [3] of 19 nM.

Usually inhibition stands for the percentage by which the read-out fell short of the control. A higher inhibition goes with a response far below the control. The term IC50 denotes the concentration at which inhibition is half-maximal. Read a low IC50 as greater potency. One may read the MIC50 as the lowest concentration that inhibits either 50% of growth or 50% of the strains tested, depending on the study. A higher MIC50 goes with lower susceptibility.

These data come from ChEMBL document CHEMBL2390941 (Bioorg Med Chem Lett, 2013).
